Results from ChEMBL document CHEMBL1129598, “Design, synthesis, and in vitro evaluation of cyclic nitrones as free radical traps for the treatment of stroke” (J Med Chem, 1996).

What was measured:
[1] = lipophilicity of the compound.; format: physicochemical; details: reversed-phase HPLC
Procedure, shortened: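 Lipophilicity was measured by reversed-phase HPLC as log k′_w. Samples at 0.5 mg/mL in MeOH were run on a C18 column (15 cm × 4.6 mm, 5 µm). Elution used 32–62% MeOH in pH 7.4 phosphate buffer, at three MeOH levels per compound.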

[2] = In vitro inhibition of oxidation of soybean phosphatidylcholine liposomes using lipid peroxidation assay.; format: functional, Glycine max
Procedure, shortened: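 Soybean phosphatidylcholine liposomes were oxidised with an Fe²⁺/Fe³⁺ mixture to start peroxidation, with test agent present, and oxidation products were then analysed. A reference cyclic nitrone was run as an internal standard in each experiment. Runs were rejected if its value deviated by more than 15% from its established value.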

Row | Log K'W [1] | IC50 [2] | Compound
1 | 1.47 | 1720 µM | CC1(C)Cc2ccsc2C=[N+]1[O-]
2 | 2.69 | 69 µM | CC1(C)Cc2ccc3ccccc3c2C=[N+]1[O-]
3 | 1.61 | 1360 µM | CC1(C)c2ccccc2C=[N+]1[O-]
4 | 1.65 | 1240 µM | [O-][N+]1=Cc2ccccc2CC12CCOCC2
5 | 1.16 | 1070 µM | CC1(C)Cc2ccoc2C=[N+]1[O-]
6 | 2.29 | 22 µM | Cc1cc2c(c(C)c1O)CCC(C)(C)[N+]([O-])=C2
7 | 2.99 | 730 µM | [O-][N+]1=Cc2ccccc2CCC12CCCCC2
8 | 2.67 | 100 µM | CC1(C)Cc2c(ccc3ccccc23)C=[N+]1[O-]
9 | 1.9 | 1670 µM | CC1(C)Cc2ccccc2C=[N+]1[O-]
10 |  | 14300 µM | CC(C)(C)/[N+]([O-])=C/c1ccccc1
11 | 1.82 | 66 µM | Cc1cc2c(c(C)c1O)CC(C)(C)[N+]([O-])=C2
12 | 0.68 | 810 µM | CC1(C)c2cc(O)ccc2C=[N+]1[O-]
13 | 1.75 | 910 µM | COc1ccc2c(c1)C(C)(C)[N+]([O-])=C2
14 | 1.98 | 1090 µM | COc1cccc2c1C=[N+]([O-])C2(C)C
15 | 1.98 | 310 µM | [O-][N+]1=Cc2ccccc2CCC12CCOCC2
16 | 1.57 | 1590 µM | CC1(C)Cc2sccc2C=[N+]1[O-]
